Among the data in PubChem BioAssay AID504338 (NMMLSC, 2011) are GFP response vs DMSO values, retold here.

The structures appear in SMILES notation. Where “and” joins values, the source holds several entries; their conditions need not be identical. Equal entries are not always repeated. Values without a mark were called inactive. Calls of active or inactive are those of the source.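 How the source made its calls: active means GFP response vs DMSO above 150% with enough events counted; inconclusive means fewer than 70 events counted for a yeast strain; inactive means the rest.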

This assay in a line: yeast TOR reporter LAP4-GFP retest – cell-based, third cherry pick, flow cytometry, confirmation (AID 504338).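 Further: ratio to plate DMSO wells so 100% equals DMSO level rather than 0%.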 Conditions: S. cerevisiae LAP4-GFP strain, 3 h, at 10 µM, hits give high values. In a few lines: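 System: Saccharomyces cerevisiae strain expressing LAP4-GFP fusion protein. Quantity: cells at 0.2 OD600. Medium: synthetic complete medium. Read-out basis: median GFP fluorescence as percent of plate DMSO-well average. Signal: high-throughput flow cytometry of GFP, single-cell scatter gate. Schedule: 3 h treatment, 30 °C. Dosing: single compound dose, 10 µM final.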
For orientation: A flow cytometer gives signals particle by particle.
With `COc1ccc(OC)c(N/C(C)=C/C(=O)c2ccccc2)c1`, the GFP response vs DMSO was 103%.
For `Cc1nc(Nc2ccc(Cl)cc2)c(C#N)c(=O)[nH]1` the value was 107%; for `CC(=O)Nc1ccc(-c2nc3cc(Cl)ccc3o2)cc1`, 104%; for `COc1cccc(N/C=C/C(=O)c2ccc(Cl)cc2)c1`, 111%.
For `COCCCNc1nc(N)c([N+](=O)[O-])c(Nc2cc(OC)ccc2OC)n1` the value was 103%.
To `COc1ccc(OC)c2c(C)cc(C)nc12` belongs 103%; to `Cc1cc(C)c2ccc(N)nc2c1O`, 97.2%; to `CSc1ccccc1OCc1cc(C(=O)N2CCN(C)C(c3ccccc3)C2)no1` (centres undefined), 107%.
For the compound `COc1ccc(OC)c(Nc2nc(NCCC(C)C)nc(N)c2[N+](=O)[O-])c1`, the GFP response vs DMSO is 103%.
For `COc1ccc(N/C(C)=C/C(=O)c2ccccc2)cc1` the value was 104%; for `C=CCNc1nc(N)c([N+](=O)[O-])c(Nc2cccc(Cl)c2)n1`, 104%; for `C=CCNc1nc(N)c([N+](=O)[O-])c(Nc2ccccc2OC)n1`, 100%.
To `COc1ccccc1Nc1nc(NCCO)nc(N)c1[N+](=O)[O-]` belongs 104%; to `N#Cc1c(N)nc(N)nc1Nc1ccc(Br)cc1`, 104%; to `C/C(=N\NC(=O)c1cccc2ccccc12)c1cccnc1`, 104%.
To `COCC(C)NC(=O)CCS(=O)(=O)c1nc(-c2ccc(OC)cc2)cc(C(F)(F)F)n1` (centres undefined) belongs 104%; to `O=C(O)c1ccc2cccnc2c1O`, 106%; to `C/C(=N\NC(=O)c1ccccc1)c1ccccc1F`, 106%.
For the compound `CC(=O)Nc1ccc(-c2nc3ccccc3o2)cc1`, the GFP response vs DMSO is 108%.
Consider `COc1ccc(NC(=O)ON=C2c3ccccc3-c3ccccc32)cc1`, for which the GFP response vs DMSO was 104%.
To `Oc1c(Br)cc(Br)c2cccnc12` belongs 257% (active); to `COCCNc1nc(N)c([N+](=O)[O-])c(Nc2ccc(F)cc2)n1`, 106%.
To `Cc1cccc(C)c1Nc1ncnc(N)c1[N+](=O)[O-]` belongs 101%; to `CCOC(=O)CS(=O)(=O)c1nc(-c2ccccc2)cc(C(F)(F)F)n1`, 182% (active); to `C[n+]1cccc2cccc([O-])c21`, 107%.
As for `COc1cccc(OCc2cc(C(=O)N3CCN(C)C(c4ccccc4)C3)no2)c1` (centres undefined), the GFP response vs DMSO was 106%.
For `CCc1c(C)nc2c(OC)cccc2c1Cl` the value was 104%; for `Cc1cccc(Nc2cc(=O)[nH]c(=O)[nH]2)c1`, 106%.
To `Cc1cccc(N/C=C/C(=O)c2ccc(Cl)cc2)c1` belongs 110%; to `Cc1ccc(Nc2cc(=O)[nH]c(=O)[nH]2)cc1Cl`, 103%.
For the compound `COc1ccccc1-c1cc(C(F)(F)F)nc(S(=O)(=O)CCCC(=O)O)n1`, the GFP response vs DMSO is 112%.
To `COc1ccccc1-c1cc(C(F)(F)F)nc(S(=O)(=O)CCCC(=O)NC(C)C)n1` belongs 101% and 104%.
For `CCCC(=O)Nn1cnc2c(c1=O)C1(CCCCC1)Cc1ccccc1-2` the value was 103%; for `CC(C)Nc1ncnc2ccc(Br)cc12`, 106%; for `COc1ccccc1OCc1cc(C(=O)N2CCN(C)C(c3ccccc3)C2)no1` (centres undefined), 106%.
Consider `Cc1ccc(Nc2cc(=O)[nH]c(=O)[nH]2)cc1C`, for which the GFP response vs DMSO was 104%.
To `C/C(=C\C(=O)c1ccc(C)cc1)Nc1cccc(O)c1` belongs 106%.
For `Cn1cccc1C(=O)Nc1nc(-c2ccccn2)cs1` the value was 114%; for `O=C(Nc1cccc(Cl)c1)ON=C1c2ccccc2-c2ccccc21`, 107%.
